Columns and labels:
Stomach ulcerogenicity = assay type: in vivo, Sprague-Dawley rats; settings: rats; for ulcer index: 1.38 mmol/kg p.o., 6 h post-administration; for ulcerogenicity compared to control: 1.38 mmol/kg
How it was run: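 Sprague-Dawley rats fasted 24 h with water available, then dosed orally at 1.38 mmol/kg suspended in 1.2 mL 1% methylcellulose; controls received vehicle. Killed by CO2 at 6 h; stomachs removed onto ice and lesions inspected under a magnifier, scored by size. Ulcer index = summed ulcer length per stomach, averaged over the animals in the group.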

Guinea pig serum = assay type: in vitro ADME; settings: pH 7.4, 37°C; for first-order rate constant k2 of loss of 241 nm peak: 2% guinea pig serum, second, slow process
How it was run: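 Test compound added from a 1000× DMSO stock to 50 μM DTPA in Ca/Mg-free DPBS, pH 7.4, with 2% guinea pig serum at 37°C; blank was buffer plus serum. UV spectra taken every second for 600 s, then every 60–120 s; total scan 2500 s to 62 h. Rate constants from fitting A = ΔAe^(−kt) + A∞.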

HUVECs = assay: MTT cell viability assay, HUVECs; assay type: cell-based, human; settings: 48 h, 25-100 μM, n = 1
How it was run: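 HUVECs kept in endothelial growth medium at 37°C, 5% CO2, 80% humidity. Seeded at 8,000–10,000 per well, grown overnight, then treated 48 h across a concentration range (prodrugs 0–200 μM). MTT (2 mg/mL solution) added for 1 h at 37°C; medium removed, formazan dissolved in DMSO, absorbance read at 550 nm. One experiment, at least triplicate wells.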

[1] = assay type: physicochemical; settings: for rate of decomposition of NONO-salicylate derivatives: spontaneous, pH not printed at the place
GAPDH = GAPDH (Homo sapiens, UniProt P04406); assay: GAPDH activity in A549 cells; assay type: cell-based; settings: 100 μM, 1 h
How it was run: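 A549 cells, seeded at 30,000 per well and grown overnight, exposed to test compound at 100 μM for 1 h at 37°C. Cells lysed in kit lysis buffer for 20 min at 4°C. Lysate mixed with kit mastermix; fluorescence read at 570 nm with excitation at 540 nm. Triplicate; mean ± SD; one-way ANOVA versus untreated control.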

[2] = Fetal bovine serum induced hydrolysis, followed spectrophotometrically; assay type: in vitro ADME; settings: pH 7.4, 37°C, n = 1
COX-2 = assay: PGE2 levels in A549 cells; assay type: cell-based, human; settings: 25 and 50 μM, 24 h
How it was run: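 A549 cells grown in RPMI 1640 with 10% FBS and penicillin/streptomycin. Seeded at 50,000 per well, grown 12 h, then given test compound at 25 or 50 μM (0.1% DMSO) for 24 h at 37°C. Supernatant PGE2 measured by competitive EIA (AChE tracer plus monoclonal antibody, overnight at 4°C), developed with Ellman's reagent, absorbance at […]. Triplicate.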

[3] = system: isolated murine ventricular myocytes; assay type: cell-based, mouse; settings: 500 μM
[4] = system: various cancer cells lines; settings: read-out: IC50 (cytotoxicity); cited from earlier work
[5] = pH 7.4, PBS with 50 μM DTPA, 37°C

GAPDH, sequence (P04406 whole entry): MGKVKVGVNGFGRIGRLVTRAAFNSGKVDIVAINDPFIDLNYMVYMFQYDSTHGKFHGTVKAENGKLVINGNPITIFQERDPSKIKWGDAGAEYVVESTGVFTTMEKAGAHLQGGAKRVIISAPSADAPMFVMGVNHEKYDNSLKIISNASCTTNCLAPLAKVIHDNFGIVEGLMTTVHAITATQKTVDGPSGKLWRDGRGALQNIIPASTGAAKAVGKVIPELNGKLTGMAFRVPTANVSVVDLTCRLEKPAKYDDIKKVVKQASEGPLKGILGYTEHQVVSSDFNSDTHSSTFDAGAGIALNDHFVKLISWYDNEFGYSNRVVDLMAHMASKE

| SMILES | ulcer index (Stomach ulcerogenicity) | ulcerogenicity compared to control (Stomach ulcerogenicity) | first-order rate constant k2 of loss of 241 nm peak (Guinea pig serum) | effect on viability of HUVECs (HUVECs) | first-order rate constant of decomposition at 241 nm [1, 5] | rate of decomposition of NONO-salicylate derivatives [1] [s⁻¹] | rate constant of hydrolysis/decomposition at pH 10 ([1]; pH 10, 37°C) | further results |
| --- | --- | --- | --- | --- | --- | --- | --- | --- |
| CCN(CC)/[N+]([O-])=N/OCOC(=O)c1ccccc1OC(C)=O [DEA/NO-aspirin, O^2-(Acetylsalicyloyloxymethyl)-1-(N,N-diethylamino)-diazen-1-ium-1,2-diolate] | 0 | not significantly increased compared to control | (1.1 ± 0.6) × 10^−3 s^−1 | no effect on viability up to 100 μM | 5.3e-06 s⁻¹ | – | – | rate constant of initial growth near 250 nm (production of DEA/NO) ([1]; pH 10, 37°C): (4.5 ± 0.6) × 10^−5 s^−1 |
| CCN(CC)/[N+]([O-])=N/OCOC(=O)c1ccccc1O [DEA/NO-salicylate, O^2-(2-hydroxybenzoyloxymethyl)-1-(N,N-diethylamino)-diazen-1-ium-1,2-diolate] | – | – | – | – | – | 3.1e-05 | – | – |
| CC(C)N/[N+]([O-])=N/[O-].[Na+] [IPA/NO, sodium 1-(N-isopropylamino)diazen-1-ium-1,2-diolate, reference compound] | – | – | – | – | – | – | 4.1 × 10^−4 s^−1 | – |
| CC(=O)Oc1ccccc1C(=O)OCO/N=[N+](\[O-])NC(C)C [IPA/NO-aspirin, O^2-(Acetylsalicyloyloxymethyl)-1-(N-isopropylamino)-diazen-1-ium-1,2-diolate] | – | not significantly increased compared to control | (6.5 ± 0.12) × 10^−4 s^−1 | no effect on viability up to 100 μM | (2.6 ± 0.2) × 10^−5 s^−1 | – | (3.5 ± 0.8) × 10^−3 s^−1 | inhibition of GAPDH activity (GAPDH): highest; rate constant of decomposition with FBS [2]: 2.7e-05 s⁻¹; PGE2 levels (COX-2): decreased most significantly; change of time of half-relaxation from peak shortening ([3]; mean ± SEM): −17 ± 3%; increase in sarcomere shortening from control ([3]; n = 12, mean ± SEM): +201 ± 18% |
| CC(C)N/[N+]([O-])=N/OCOC(=O)c1ccccc1O [IPA/NO-salicylate, O^2-(2-hydroxybenzoyloxymethyl)-1-(N-isopropylamino)-diazen-1-ium-1,2-diolate] | – | – | – | – | – | 7e-05 | – | – |
| CC(=O)Oc1ccccc1C(=O)O [aspirin, acetylsalicylic acid, reference compound] | 57.4 ± 3.1 | – | – | – | – | – | (1.6 ± 0.5) × 10^−4 s^−1 | IC50 [4]: > 1 mM; rate of hydrolysis in the presence of guinea pig serum (Guinea pig serum; guinea pig serum): (4.7 ± 0.17) × 10^−4 s^−1; first-order rate constant of spontaneous hydrolysis at 295 nm [1, 5]: 9.8e-06 s⁻¹ |
